Source: ChEMBL document CHEMBL4346672, “Antimicrobial and KPC/AmpC inhibitory activity of functionalized benzosiloxaboroles” (Eur J Med Chem, 2019)

Key:
Klebsiella pneumoniae [1] = experiment: Inhibition of beta lactamase KPC-2 in Klebsiella pneumoniae 75 assessed as potentiation of ceftazidime-induced antibacterial activity by measuring ceftazidime MIC at 16 mg/L incubated for 18 hrs by broth dilution method (reference value: […] mg/L)
Klebsiella pneumoniae [2] = experiment: Inhibition of beta lactamase CMY-2 in Klebsiella pneumoniae 78 assessed as potentiation of ceftazidime-induced antibacterial activity by measuring ceftazidime MIC at 16 mg/L incubated for 18 hrs by broth dilution method (reference value: >[…] mg/L)
[3] = system: Klebsiella pneumoniae ATCC BAA-1705; experiment: Inhibition of beta lactamase KPC-2 in Klebsiella pneumoniae ATCC BAA 1705 assessed as potentiation of ceftazidime-induced antibacterial activity by measuring ceftazidime MIC at 16 mg/L incubated for 18 hrs by broth dilution method
Acinetobacter baumannii [4] = experiment: Inhibition of beta lactamase OXA-24 in Acinetobacter baumannii 181 assessed as potentiation of meropenem-induced antibacterial activity by measuring meropenem MIC at 16 mg/L incubated for 18 hrs by broth dilution method (reference value: […] mg/L)
Acinetobacter baumannii [5] = experiment: Inhibition of beta lactamase OXA-24 in Acinetobacter baumannii 181 assessed as potentiation of ceftazidime-induced antibacterial activity by measuring ceftazidime MIC at 16 mg/L incubated for 18 hrs by broth dilution method (reference value: >[…] mg/L)
Pseudomonas aeruginosa [6] = experiment: Inhibition of beta lactamase AmpC in Pseudomonas aeruginosa 700 assessed as potentiation of ceftazidime-induced antibacterial activity by measuring ceftazidime MIC at 16 mg/L incubated for 18 hrs by broth dilution method (reference value: >[…] mg/L)
[7] = system: Klebsiella pneumoniae ATCC BAA-1705; experiment: Inhibition of beta lactamase KPC-2 in Klebsiella pneumoniae ATCC BAA 1705 assessed as potentiation of meropenem-induced antibacterial activity by measuring meropenem MIC at 16 mg/L incubated for 18 hrs by broth dilution method (reference value: […] mg/L)
Escherichia coli [8] = experiment: Inhibition of beta lactamase CMY-2 in Escherichia coli 77 assessed as potentiation of ceftazidime-induced antibacterial activity by measuring ceftazidime MIC at 16 mg/L incubated for 18 hrs by broth dilution method (reference value: […] mg/L)
Escherichia coli [9] = experiment: Inhibition of beta lactamase CMY-2 in Escherichia coli 77 assessed as potentiation of ceftazidime-induced antibacterial activity by measuring diameter of zone inhibition at 0.3 mg incubated for 18 hrs in presence of 30 ug ceftazidime by CLSI disc diffusion method (Rvb=13 mm)
In short: (§1)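 AmpC combination disc test on Mueller-Hinton agar, following EUCAST guidance and Yagi et al. Inhibition zones were compared between a CAZ-30 disc and a ceftazidime disc plus agent or PBA, each at 0.3 mg per disc. Plates were incubated at 35 °C for 18 h. A zone difference of at least 5 mm was counted as inhibition.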

[10] = system: Klebsiella pneumoniae 700603; experiment: Inhibition of extended-spectrum beta lactamase in Klebsiella pneumoniae ATCC 700603 assessed as potentiation of ceftazidime-induced antibacterial activity by measuring diameter of zone inhibition at 0.3 mg incubated for 18 hrs in presence of 10 ug ceftazidime by CLSI disc diffusion method (Rvb=13 mm)
In short: (§2)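 EUCAST ESBL combination disc test on Mueller-Hinton agar. Zones were compared between a ceftazidime or cefotaxime disc alone and the same disc plus agent at 0.3 mg per disc. Clavulanic acid discs at 0.01 mg per disc served as reference. Plates were incubated at 35 °C for 18 h. A difference of at least 5 mm was counted as inhibition.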

Pseudomonas aeruginosa [11] = experiment: Inhibition of beta lactamase OXA-15 in Pseudomonas aeruginosa 852 assessed as potentiation of ceftazidime-induced antibacterial activity by measuring ceftazidime MIC at 16 mg/L incubated for 18 hrs by broth dilution method (reference value: >[…] mg/L)
[12] = system: Klebsiella pneumoniae ATCC BAA-1705; experiment: Inhibition of beta lactamase KPC in Klebsiella pneumoniae ATCC BAA 1705 assessed as potentiation of meropenem-induced antibacterial activity by measuring diameter of zone inhibition at 0.3 mg incubated for 18 hrs in presence of 10 ug meropenem by CLSI disc diffusion method (Rvb=[…] mm)
Pseudomonas aeruginosa [13] = experiment: Inhibition of beta lactamase VIM in Pseudomonas aeruginosa 698 assessed as potentiation of ceftazidime-induced antibacterial activity by measuring ceftazidime MIC at 16 mg/L incubated for 18 hrs by broth dilution method (reference value: […] mg/L)
Klebsiella pneumoniae [14] = experiment: Inhibition of beta lactamase SHV-12 in Klebsiella pneumoniae ATCC 700603 assessed as potentiation of ceftazidime-induced antibacterial activity by measuring ceftazidime MIC at 16 mg/L incubated for 18 hrs by broth dilution method (reference value: […] mg/L)
[15] = target: Class A carbapenemase KPC-2 (Escherichia coli) (UniProt A8DS27); experiment: Inhibition of beta lactamase KPC-2 in Escherichia coli 76 assessed as potentiation of ceftazidime-induced antibacterial activity by measuring ceftazidime MIC at 16 mg/L incubated for 18 hrs by broth dilution method (reference value: >[…] mg/L)
Escherichia coli [16] = experiment: Inhibition of beta lactamase KPC-3 in Escherichia coli 82 TR assessed as potentiation of ceftazidime-induced antibacterial activity by measuring ceftazidime MIC at 16 mg/L incubated for 18 hrs by broth dilution method (reference value: […] mg/L)
Klebsiella pneumoniae [17] = experiment: Inhibition of beta lactamase KPC-3 in Klebsiella pneumoniae 83 assessed as potentiation of meropenem-induced antibacterial activity by measuring meropenem MIC at 16 mg/L incubated for 18 hrs by broth dilution method (reference value: […] mg/L)
Klebsiella pneumoniae [18] = experiment: Inhibition of beta lactamase KPC-3 in Klebsiella pneumoniae 81 assessed as potentiation of meropenem-induced antibacterial activity by measuring meropenem MIC at 16 mg/L incubated for 18 hrs by broth dilution method (reference value: […] mg/L)
[19] = system: Klebsiella pneumoniae 700603; experiment: Inhibition of extended-spectrum beta lactamase in Klebsiella pneumoniae ATCC 700603 assessed as potentiation of cefotaxime-induced antibacterial activity by measuring diameter of zone inhibition at 0.3 mg incubated for 18 hrs in presence of 10 ug cefotaxime by CLSI disc diffusion method (Rvb=19 mm); in short: as §2
Pseudomonas aeruginosa [20] = experiment: Inhibition of beta lactamase AmpC in Pseudomonas aeruginosa MUW 700 assessed as potentiation of ceftazidime-induced antibacterial activity by measuring diameter of zone inhibition at 0.3 mg incubated for 18 hrs in presence of 30 ug ceftazidime by CLSI disc diffusion method (Rvb=11 mm); in short: as §1
Klebsiella pneumoniae [21] = experiment: Inhibition of beta lactamase KPC-3 in Klebsiella pneumoniae 81 assessed as potentiation of ceftazidime-induced antibacterial activity by measuring ceftazidime MIC at 16 mg/L incubated for 18 hrs by broth dilution method (reference value: >[…] mg/L)
Escherichia coli [22] = experiment: Inhibition of beta lactamase KPC-3 in Escherichia coli 82 TR assessed as potentiation of meropenem-induced antibacterial activity by measuring meropenem MIC at 16 mg/L incubated for 18 hrs by broth dilution method (reference value: 2 mg/L)
Klebsiella pneumoniae [23] = experiment: Inhibition of beta lactamase KPC-2 in Klebsiella pneumoniae 75 assessed as potentiation of meropenem-induced antibacterial activity by measuring meropenem MIC at 16 mg/L incubated for 18 hrs by broth dilution method (reference value: […] mg/L)
[24] = target: Class A carbapenemase KPC-2 (Escherichia coli) (UniProt A8DS27); experiment: Inhibition of beta lactamase KPC-2 in Escherichia coli 76 assessed as potentiation of meropenem-induced antibacterial activity by measuring meropenem MIC at 16 mg/L incubated for 18 hrs by broth dilution method (reference value: >[…] mg/L)
Klebsiella pneumoniae [25] = experiment: Inhibition of beta lactamase KPC-3 in Klebsiella pneumoniae 83 assessed as potentiation of ceftazidime-induced antibacterial activity by measuring ceftazidime MIC at 16 mg/L incubated for 18 hrs by broth dilution method (reference value: >[…] mg/L)

## OB(O)c1ccccc1
Klebsiella pneumoniae [1]
  MIC: 16 µg/mL
Klebsiella pneumoniae [2]
  MIC: 32 µg/mL
[3]
  MIC: 32 µg/mL
Acinetobacter baumannii [4]
  MIC: > 64 µg/mL
Acinetobacter baumannii [5]
  MIC: > 64 µg/mL
Pseudomonas aeruginosa [6]
  MIC: 8 µg/mL
[7]
  MIC: 16 µg/mL
Escherichia coli [8]
  MIC: 8 µg/mL
Escherichia coli [9]
  inhibition zone (IZ): 24 mm
[10]
  inhibition zone (IZ): 14 mm
Pseudomonas aeruginosa [11]
  MIC: > 64 µg/mL
[12]
  inhibition zone (IZ): 22 mm
Pseudomonas aeruginosa [13]
  MIC: 64 µg/mL
Klebsiella pneumoniae [14]
  MIC: 64 µg/mL
[15]
  MIC: > 64 µg/mL
Escherichia coli [16]
  MIC: 8 µg/mL
Klebsiella pneumoniae [17]
  MIC: 8 µg/mL
Klebsiella pneumoniae [18]
  MIC: 2 µg/mL
[19]
  inhibition zone (IZ): 19 mm
Pseudomonas aeruginosa [20]
  inhibition zone (IZ): 22 mm
Klebsiella pneumoniae [21]
  MIC: 16 µg/mL
Escherichia coli [22]
  MIC: 0.25 µg/mL
Klebsiella pneumoniae [23]
  MIC: 16 µg/mL
[24]
  MIC: 32 µg/mL
Klebsiella pneumoniae [25]
  MIC: 16 µg/mL
